Source: ChEMBL document CHEMBL1914423, “New imidazo[2,1-b]thiazole derivatives: synthesis, in vitro anticancer evaluation, and in silico studies” (Eur J Med Chem, 2011)

Experiments:
Assay type in all cases: functional
[1] = tested on: OVCAR-3; experiment: Anticancer activity against human OVCAR3 cells after 48 hrs by SRB assay; conditions: OVCAR-3, 48 h
[2] = tested on: RPMI-8226; experiment: Anticancer activity against human RPMI8226 cells after 48 hrs by SRB assay; conditions: RPMI-8226, 48 h
[3] = tested on: NCI-H23; experiment: Anticancer activity against human NCI-H23 cells after 48 hrs by SRB assay; conditions: NCI-H23, 48 h
[4] = tested on: UACC-257; experiment: Anticancer activity against human UACC257 cells after 48 hrs by SRB assay; conditions: UACC-257, 48 h
Procedure, shortened: (§1)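 NCI-60 five-dose mode: cells in RPMI 1640 with 5% FBS and 2 mM glutamine, plated at 5000–40,000 cells/well, and preincubated 24 h, with time-zero plates TCA-fixed. Drug given at five concentrations (10-fold or ½-log serial dilutions). Cold TCA fixation 60 min at 4 °C, SRB stain, Tris solubilization, A515. IC50 taken where [(Ti−Tz)/(C−Tz)]×100 = 50.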

[5] = tested on: MDA-MB-231; experiment: Anticancer activity against human MDA-MB-231 cells after 48 hrs by SRB assay; conditions: MDA-MB-231, 48 h
Procedure, shortened: (§2)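 NCI five-dose screen. Cells in RPMI 1640 with 5% FBS and 2 mM L-glutamine, seeded at 5000–40,000 cells/well according to doubling time, then pre-incubated 24 h at 37 °C in 5% CO2. Drugs dissolved in DMSO, five concentrations by 10-fold or 1/2-log dilution. Cells fixed with TCA, SRB-stained, A515 read. IC50 solved from [(Ti−Tz)/(C−Tz)]×100 = 50.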

[6] = tested on: NCI-H522; experiment: Anticancer activity against human NCI-H522 cells after 48 hrs by SRB assay; conditions: NCI-H522, 48 h
[7] = tested on: OVCAR-8; experiment: Anticancer activity against human OVCAR8 cells after 48 hrs by SRB assay; conditions: OVCAR-8, 48 h
[8] = tested on: EKVX; experiment: Anticancer activity against human EKVX cells after 48 hrs by SRB assay; procedure, shortened: as §2
[9] = tested on: TK-10; experiment: Anticancer activity against human TK10 cells after 48 hrs by SRB assay; conditions: TK-10, 48 h; procedure, shortened: as §1
[10] = tested on: HOP-62; experiment: Anticancer activity against human HOP62 cells after 48 hrs by SRB assay; conditions: HOP-62, 48 h; procedure, shortened: as §2
[11] = tested on: COLO 205; experiment: Anticancer activity against human COLO205 cells after 48 hrs by SRB assay; conditions: COLO 205, 48 h; procedure, shortened: as §2
[12] = tested on: MDA-MB-468; experiment: Anticancer activity against human MDA-MB-468 cells after 48 hrs by SRB assay; conditions: MDA-MB-468, 48 h
[13] = tested on: SF-539; experiment: Anticancer activity against human SF539 cells after 48 hrs by SRB assay; conditions: SF-539, 48 h
[14] = tested on: SNB-75; experiment: Anticancer activity against human SNB75 cells after 48 hrs by SRB assay; conditions: SNB-75, 48 h
[15] = tested on: T47D; experiment: Anticancer activity against human T47D cells after 48 hrs by SRB assay; procedure, shortened: as §1
[16] = tested on: HCT-15; experiment: Anticancer activity against human HCT15 cells after 48 hrs by SRB assay; conditions: HCT-15, 48 h; procedure, shortened: as §2
[17] = tested on: Malme-3M; experiment: Anticancer activity against human MALME-3M cells after 48 hrs by SRB assay; procedure, shortened: as §2
[18] = tested on: NCI-H322M; experiment: Anticancer activity against human NCI-H322M cells after 48 hrs by SRB assay
[19] = tested on: SK-MEL-2; experiment: Anticancer activity against human SK-MEL-2 cells after 48 hrs by SRB assay; conditions: SK-MEL-2, 48 h
[20] = tested on: MDA-MB-435; experiment: Anticancer activity against human MDA-MB-435 cells after 48 hrs by SRB assay; conditions: MDA-MB-435, 48 h; procedure, shortened: as §2
[21] = tested on: SK-MEL-28; experiment: Anticancer activity against human SK-MEL-28 cells after 48 hrs by SRB assay; conditions: SK-MEL-28, 48 h
[22] = tested on: HOP-92; experiment: Anticancer activity against human HOP92 cells after 48 hrs by SRB assay; conditions: HOP-92, 48 h; procedure, shortened: as §2
[23] = tested on: HT-29; experiment: Anticancer activity against human HT-29 cells after 48 hrs by SRB assay; conditions: HT-29, 48 h; procedure, shortened: as §2
[24] = tested on: SR; experiment: Anticancer activity against human SR cells after 48 hrs by SRB assay; procedure, shortened: as §1
[25] = tested on: PC-3; experiment: Anticancer activity against human PC3 cells after 48 hrs by SRB assay; conditions: PC-3, 48 h
[26] = tested on: SW-620; experiment: Anticancer activity against human SW620 cells after 48 hrs by SRB assay; conditions: SW-620, 48 h; procedure, shortened: as §1
[27] = tested on: CAKI-1; experiment: Anticancer activity against human Caki1 cells after 48 hrs by SRB assay; conditions: CAKI-1, 48 h; procedure, shortened: as §2
[28] = tested on: MOLT-4; experiment: Anticancer activity against human MOLT4 cells after 48 hrs by SRB assay; conditions: MOLT-4, 48 h
[29] = tested on: SF-268; experiment: Anticancer activity against human SF268 cells after 48 hrs by SRB assay; conditions: SF-268, 48 h
[30] = read-out: LC50 (the source's name)

For COc1cccc(-c2nc3sccn3c2-c2ccnc(NCCNC(=O)Nc3cccc(C(F)(F)F)c3)n2)c1, the GI50 [1] was 4.22 µM, the TGI [1] was 20.3 µM and the CC50 [1, 30] was over 100 µM. For the same compound, the GI50 [2] was 1.92 µM, the LC50 [2] was over 100 µM and the TGI [2] was 5.11 µM. For the same compound, the GI50 [3] was 3.42 µM, the LC50 (50% lethal concentration) [3] was over 100 µM and the TGI [3] was 76.9 µM. It also gave a GI50 [4] of 4.34 µM, a TGI [4] of 16.5 µM and a CC50 [4, 30] of 65.9 µM. For the same compound, the GI50 [5] was 3.47 µM, the TGI [5] was 12 µM and the CC50 [5, 30] was over 100 µM. The GI50 [6] was 2.67 µM, the TGI [6] was 8.51 µM and the CC50 [6, 30] was 86.5 µM. The GI50 [7] was 3.28 µM, the TGI [7] was 9.79 µM and the CC50 [7, 30] was 66.2 µM. It also gave a GI50 [8] of 3.55 µM, an LC50 [8] of over 100 µM and a TGI [8] of 59.6 µM. For the same compound, the GI50 [9] was 3.6 µM, the TGI [9] was 18.8 µM and the CC50 [9, 30] was over 100 µM. For the same compound, the GI50 [10] was 6.71 µM, the LC50 (concentration killing 50% of starting cells) [10] was over 100 µM and the TGI [10] was 42.4 µM. The GI50 [11] was 5.37 µM, the TGI [11] was 19.2 µM and the CC50 [11, 30] was 58 µM. For the same compound, the GI50 [12] was 2.63 µM, the TGI [12] was 10.4 µM and the CC50 [12, 30] was over 100 µM. The GI50 [13] was 3.83 µM, the TGI [13] was 17.1 µM and the CC50 [13, 30] was 56.5 µM. The GI50 [14] was 3.41 µM, the TGI [14] was 21.7 µM and the CC50 [14, 30] was over 100 µM. The GI50 [15] was 3.77 µM, the TGI [15] was 13.8 µM and the CC50 [15, 30] was 61 µM. The GI50 [16] was 3.05 µM, the TGI [16] was 16.4 µM and the CC50 [16, 30] was over 100 µM. For the same compound, the GI50 [17] was 3.86 µM, the TGI [17] was 26.8 µM and the CC50 [17, 30] was over 100 µM. The GI50 [18] was 7.23 µM, the TGI [18] was over 100 µM and the CC50 [18, 30] was over 100 µM. For the same compound, the GI50 [19] was 2.03 µM, the TGI [19] was 4.46 µM and the CC50 [19, 30] was 9.78 µM. The GI50 [20] was 2.95 µM, the TGI [20] was 12.3 µM and the CC50 [20, 30] was over 100 µM. For the same compound, the GI50 [21] was 5.36 µM, the TGI [21] was 26.2 µM and the CC50 [21, 30] was over 100 µM. The GI50 [22] was 0.853 µM, the TGI [22] was 9.47 µM and the CC50 [22, 30] was over 100 µM. For the same compound, the GI50 [23] was 3.33 µM, the TGI [23] was 14 µM and the CC50 [23, 30] was over 100 µM. The GI50 [24] was 3.75 µM, the TGI [24] was 29.7 µM and the CC50 [24, 30] was over 100 µM. The GI50 [25] was 2.47 µM, the TGI [25] was 11.9 µM and the CC50 [25, 30] was over 100 µM. For the same compound, the GI50 [26] was 4.47 µM, the TGI [26] was 91.5 µM and the CC50 [26, 30] was over 100 µM. For the same compound, the GI50 [27] was 3.5 µM, the TGI [27] was 10.3 µM and the CC50 [27, 30] was over 100 µM. The GI50 [28] was 3.27 µM, the TGI [28] was 9.94 µM and the CC50 [28, 30] was over 100 µM. It also gave a GI50 [29] of 4.59 µM, a TGI [29] of 43.4 µM and a CC50 [29, 30] of over 100 µM.
